ChEMBL document CHEMBL2029236, “Tubulin binding, protein-bound conformation in solution, and antimitotic cellular profiling of noscapine and its derivatives” (J Med Chem, 2012)
Calls of active or inactive are those of the source. The calls are words filed in the database; no cut-off is given here.

What was measured:
SNU-398 [1] = assay: Antiproliferative activity against human SNU398 cells; assay type: functional, cell-based
Summary of the method: (§1)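 Cell viability assay in hepatocellular carcinoma cell lines; IC50 values derived from concentration–response data and reported in nM.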

[2] = Antiproliferative activity against human PLC/PRF/5 cells; assay type: functional, cell-based; summary of the method: as §1
SMMC-7721 = assay: Antiproliferative activity against human SMMC7721 after 72 hrs by CellTiter Glo assay; assay type: functional, cell-based; conditions: SMMC-7721, 72 h; summary of the method: as §1
[3] = Antiproliferative activity against human MHCC97H after 72 hrs by CellTiter Glo assay; assay type: functional; summary of the method: as §1
Bel-7402 = assay: Antiproliferative activity against human Bel7402 after 72 hrs by CellTiter Glo assay; assay type: functional, cell-based; conditions: Bel-7402, 72 h; summary of the method: as §1
[4] = Antiproliferative activity against human Hep3B after 72 hrs by CellTiter Glo assay; assay type: functional, Hep 3B2; summary of the method: as §1
HepG2 = assay: Antiproliferative activity against human HepG2 after 72 hrs by CellTiter Glo assay; assay type: functional, cell-based; conditions: HepG2, 72 h; summary of the method: as §1
Huh-7 = assay: Antiproliferative activity against human HuH7 after 72 hrs by CellTiter Glo assay; assay type: functional, cell-based; conditions: Huh-7, 72 h; summary of the method: as §1
[5] = Antiproliferative activity against human JHH2 after 72 hrs by CellTiter Glo assay; assay type: functional; summary of the method: as §1
[6] = Antiproliferative activity against human JHH4 after 72 hrs by CellTiter Glo assay; assay type: functional; summary of the method: as §1
[7] = Antiproliferative activity against human PLC/PRF/5 after 72 hrs by CellTiter Glo assay; assay type: functional; conditions: PLC-PRF-5, 72 h; summary of the method: as §1
[8] = Antiproliferative activity against human SNU182 after 72 hrs by CellTiter Glo assay; assay type: functional, cell-based; conditions: SNU-182, 72 h; summary of the method: as §1
SNU-387 = assay: Antiproliferative activity against human SNU387 after 72 hrs by CellTiter Glo assay; assay type: functional, cell-based; conditions: SNU-387, 72 h; summary of the method: as §1
SNU-398 [9] = assay: Antiproliferative activity against human SNU398 after 72 hrs by CellTiter Glo assay; assay type: functional, cell-based; conditions: SNU-398, 72 h; summary of the method: as §1
SNU-423 = assay: Antiproliferative activity against human SNU423 after 72 hrs by CellTiter Glo assay; assay type: functional, cell-based; conditions: SNU-423, 72 h; summary of the method: as §1
SNU-449 = assay: Antiproliferative activity against human SNU449 after 72 hrs by CellTiter Glo assay; assay type: functional, cell-based; conditions: SNU-449, 72 h; summary of the method: as §1
SNU-475 = assay: Antiproliferative activity against human SNU475 after 72 hrs by CellTiter Glo assay; assay type: functional, cell-based; conditions: SNU-475, 72 h; summary of the method: as §1
SNU-398 [10] = assay: Cell cycle arrest in human SNU398 cells assessed as accumulation at G1 phase after 24 hrs by FACS analysis (reference value: 55.8%); assay type: functional
SNU-398 [11] = assay: Cell cycle arrest in human SNU398 cells assessed as accumulation at G2 phase after 24 hrs by FACS analysis (reference value: 38.2%); assay type: functional
SNU-398 [12] = assay: Cell cycle arrest in human SNU398 cells assessed as accumulation at sub-G1 phase after 24 hrs by FACS analysis (reference value: 1.2%); assay type: functional
[13] = Cell cycle arrest in human PLC/PRF/5 cells assessed as accumulation at G1 phase after 24 hrs by FACS analysis (reference value: 66.8%); assay type: functional, cell-based
[14] = Cell cycle arrest in human PLC/PRF/5 cells assessed as accumulation at G2 phase after 24 hrs by FACS analysis (reference value: 26.1%); assay type: functional, cell-based
[15] = Cell cycle arrest in human PLC/PRF/5 cells assessed as accumulation at sub-G1 phase after 24 hrs by FACS analysis (reference value: 1.4%); assay type: functional, cell-based
Bos taurus [16] = organism: Bos taurus; assay: Inhibition of calf brain tubulin assembly at 1 mM
Summary of the method: (§2)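 Read-out: amount of pelleted polymerized tubulin across a compound concentration range. EC50 taken at 50% reduction of the pellet. Average of three experiments.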

[17] = Inhibition of calf brain tubulin assembly; parameters: species or system Bos taurus; summary of the method: as §2
Bos taurus [18] = organism: Bos taurus; assay: Binding affinity to calf brain tubulin assessed as increase in fluorescence at 10 uM by fluorometry relative to control
Summary of the method: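 Fluorescence emission spectra of 10 μM ligand with and without 10 μM tubulin in 10 mM sodium phosphate, 0.1 mM GTP, pH 7.0, 25 °C. Emission intensity (425 nm maximum) and anisotropy were compared between bound and unbound ligand.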

Bos taurus [19] = organism: Bos taurus; assay: Binding affinity to calf brain tubulin assessed as binding constant by fluorometry; assay type: tissue-based
Summary of the method: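 Fluorescence titration in 10 mM sodium phosphate, 0.1 mM GTP, pH 7.0, 25 °C. Ligand at 5 μM was titrated with tubulin up to 100 μM. Bound and free ligand were quantified from the change in ligand fluorescence. Binding constant fitted assuming a single site, 1:1 stoichiometry and 0.87 sites per dimer. Average of five experiments.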

Bos taurus [20] = organism: Bos taurus; assay: Inhibition of calf brain tubulin assembly at 10 uM by fluorometry in presence of podophyllotoxin
Bos taurus [21] = organism: Bos taurus; assay: Inhibition of calf brain tubulin assembly at 10 uM by fluorometry in presence of vinblastine
Bos taurus [22] = organism: Bos taurus; assay: Inhibition of calf brain tubulin assembly at 10 uM by fluorometry in presence of isohomohalichondrin
Bos taurus [23] = organism: Bos taurus; assay: Inhibition of calf brain tubulin assembly at 10 uM by fluorometry in presence of pironetin
Bos taurus [24] = organism: Bos taurus; assay: Inhibition of calf brain tubulin assembly at 10 uM by fluorometry in presence of gossipol
Bos taurus [25] = organism: Bos taurus; assay: Inhibition of calf brain tubulin assembly at 10 uM by fluorometry in presence of noscapine
Bos taurus [26] = organism: Bos taurus; assay: Inhibition of calf brain tubulin assembly at 10 uM by fluorometry in presence of nocodazole
Bos taurus [27] = organism: Bos taurus; assay: Binding affinity to calf brain tubulin alpha/beta heterodimer assessed as increase in proton signal at […] by STD NMR analysis
Summary of the method: (§3)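 STD NMR with freshly prepared tubulin α/β heterodimer. Ligand:protein molar ratio 30:1 ([…], […]). Read-out: enhancement of ligand proton signals in STD spectra versus an off-resonance reference spectrum acquired without protein irradiation.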

Bos taurus [28] = organism: Bos taurus; assay: Binding affinity to calf brain tubulin alpha/beta heterodimer assessed as increase in proton signal at […] by STD NMR analysis in the presence of noscapine; summary of the method: as §3
[29] = Antiproliferative activity against human JHH7 after 72 hrs by CellTiter Glo assay; assay type: functional; summary of the method: as §1
SNU-398 [30] = assay: Cell cycle arrest in human SNU398 cells assessed as accumulation at G1 phase at 2 uM after 24 hrs by FACS analysis (reference value: 55.8%); assay type: functional
SNU-398 [31] = assay: Cell cycle arrest in human SNU398 cells assessed as accumulation at G2 phase at 2 uM after 24 hrs by FACS analysis (reference value: 38.2%); assay type: functional
SNU-398 [32] = assay: Cell cycle arrest in human SNU398 cells assessed as accumulation at sub-G1 phase at 2 uM after 24 hrs by FACS analysis (reference value: 1.2%); assay type: functional
[33] = Cell cycle arrest in human PLC/PRF/5 cells assessed as accumulation at G1 phase at 2 uM after 24 hrs by FACS analysis (reference value: 66.8%); assay type: functional, cell-based
[34] = Cell cycle arrest in human PLC/PRF/5 cells assessed as accumulation at G2 phase at 2 uM after 24 hrs by FACS analysis (reference value: 26.1%); assay type: functional, cell-based
[35] = Cell cycle arrest in human PLC/PRF/5 cells assessed as accumulation at sub-G1 phase at 2 uM after 24 hrs by FACS analysis (reference value: 1.4%); assay type: functional, cell-based
[36] = Metabolic stability in microsomes assessed as compound remaining; assay type: ADME, Microsome
[37] = Metabolic stability in S9 fraction assessed as compound remaining; assay type: ADME, subcellular
Bos taurus [38] = organism: Bos taurus; assay: Binding affinity to calf brain tubulin assessed as increase in fluorescence at 10 uM by fluorometry in presence of Mg2+
Bos taurus [39] = organism: Bos taurus; assay: Binding affinity to calf brain tubulin alpha/beta heterodimer by NOE method; assay type: tissue-based
Summary of the method: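 Transferred NOE (TR-NOESY) of ligand with tubulin α/β heterodimer at 500 MHz, 298 K. The sign of the NOE cross-peaks is compared between ligand with tubulin and free ligand. Bound conformation derived with molecular mechanics.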

`CC(=O)O[C@@]12CO[C@@H]1C[C@H](O)[C@@]1(C)C(=O)[C@H](O)C3=C(C)[C@@H](OC(=O)[C@H](O)[C@@H](NC(=O)OC(C)(C)C)c4ccccc4)C[C@@](O)([C@@H](OC(=O)c4ccccc4)[C@H]21)C3(C)C.O.O.O` [DOCETAXEL] showed an IC50 (SNU-398 [1]) of 16.6 nM, an IC50 [2] of 12 nM and an IC50 (SMMC-7721) of 2 nM. For the same molecule, the IC50 [3] was 22.4 nM, the IC50 (Bel-7402) was 1.9 nM and the IC50 [4] was 38.2 nM. It also gave an IC50 (HepG2) of over 100 nM, an IC50 (Huh-7) of 12.1 nM and an IC50 [5] of over 100 nM. It also gave an IC50 [6] of 14.1 nM, an IC50 [7] of 16.7 nM and an IC50 [8] of 39.2 nM. It also gave an IC50 (SNU-387) of 4.3 nM, an IC50 (SNU-398 [9]) of 17.6 nM and an IC50 (SNU-423) of 10.8 nM. The IC50 (SNU-449) was over 100 nM, the IC50 (SNU-475) was 20.5 nM and the Activity (SNU-398 [10]) was 12.7%. It also gave an Activity (SNU-398 [11]) of 72.2%, an Activity (SNU-398 [12]) of 9.3% and an Activity [13] of 11.2%. The Activity [14] was 64.4% and the Activity [15] was 16.8%.
With `COc1ccc2c(c1N)C(=O)O[C@@H]2[C@H]1c2c(cc3c(c2OC)OCO3)CCN1C` the inhibition (Bos taurus [16]) was 50%, the EC50 [17] was 1200 nM and the fold change (FC) (Bos taurus [18]) was 11. For the same molecule, the Activity (Bos taurus [19]) was 1.15 ×10⁵ /M, the inhibition (Bos taurus [20]) was “Active” and the inhibition (Bos taurus [21]) was “Active”. For the same molecule, the inhibition (Bos taurus [22]) was “Active”, the inhibition (Bos taurus [23]) was “Active” and the inhibition (Bos taurus [24]) was “Active”. For the same molecule, the inhibition (Bos taurus [25]) was “Active”, the inhibition (Bos taurus [26]) was “inactive” and the inhibition (Bos taurus [27]) was “Active”. For the same molecule, the inhibition (Bos taurus [28]) was “Active”, the IC50 (SNU-398 [1]) was 94.3 nM and the IC50 [2] was 237 nM. For the same molecule, the IC50 (SMMC-7721) was 109 nM, the IC50 [3] was 351 nM and the IC50 (Bel-7402) was 78.4 nM. For the same molecule, the IC50 [4] was over 1000 nM, the IC50 (HepG2) was over 1000 nM and the IC50 (Huh-7) was 218 nM. The IC50 [5] was over 1000 nM, the IC50 [6] was 107 nM and the IC50 [29] was 318 nM. The IC50 [7] was 278 nM, the IC50 [8] was 508 nM and the IC50 (SNU-387) was 59.5 nM. The IC50 (SNU-398 [9]) was 324 nM, the IC50 (SNU-423) was 226 nM and the IC50 (SNU-449) was 283 nM. It also gave an IC50 (SNU-475) of 584 nM, an Activity (SNU-398 [30]) of 22.9% and an Activity (SNU-398 [31]) of 59.8%. It also gave an Activity (SNU-398 [32]) of 13.8%, an Activity [33] of 18% and an Activity [34] of 67%. For the same molecule, the Activity [35] was 8.4%, the Stability [36] was under 5% and the Stability [37] was under 5%. The Activity (Bos taurus [38]) was “Active” and the Activity (Bos taurus [39]) was “Active”.
